In data set [1] the test system is AGS (human gastric adenocarcinoma). Put plainly: SRB cytotoxicity assay, AGS cells. Format: cell-based. The note with it: for IC50: read-out: IC50 AGS. A digest of the protocol:
(§1)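 Cells plated at 3 × 10³ per well and left 24 h to attach at 37 °C, 5% CO₂. Test compound at 0–100 µM from ethanol stocks (1% final ethanol) for 72 h. Fixation in TCA (10% final), staining with 0.1% SRB, dye solubilized in 10 mM Tris, A540. Viability relative to 1% ethanol vehicle. IC50 from a four-parameter logistic fit with 95% CI; triplicate, three independent runs, mean ± SD. SI = IC50 in GES-1 divided by IC50 in the cancer line.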
Background: In SRB staining, fixed cells bind dye roughly in proportion to their protein.

A short description of data set [2]: Hemolysis assay. Type of data set: cell-based, human. The note with it: human, washed human red blood cells, Hemolysis (%), 30 min, 37 °C. Summed up:
(§2)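 Donor blood was collected in EDTA. RBCs were pelleted at 500 × g for 10 min, washed three times in PBS and resuspended in PBS. Cells were exposed to test compound at 10–300 µg/mL for 30 min at 37 °C with gentle agitation, then spun at 1000 × g for 5 min; supernatant hemoglobin was read at 540 nm. Deionized water defined 100% and PBS 0% hemolysis. Triplicate, three independent repeats.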

The subject of data set [3] is human erythrocytes. Kind of data set: Hemolysis assay. Type of data set: cell-based. The note with it: for Hemolysis (%): 30 min, 37 °C; for Hemolysis, result in words: 10–300 µg/mL. A digest of the protocol: as §2
The subject of data set [4] is HT-29 (human colorectal adenocarcinoma). Kind of data set: SRB cytotoxicity assay, HT-29 cells. Type of data set: cell-based. The note with it: read-out: IC50 HT-29. Summed up:
as §1

The subject of data set [5] is PC-3 (human prostate cancer). Kind of data set: SRB cytotoxicity assay, PC-3 cells. Type of data set: cell-based. The note with it: read-out: IC50 PC-3. A digest of the protocol:
as §1

A short description of data set [6]: ABTS radical scavenging assay. Type of data set: biochemical. The following applies: concentration to scavenge 50% of radicals, mean ± SD; for IC50: read-out: ABTS IC50. Summed up: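 ABTS radical cation generated by reacting ABTS with potassium persulfate, then diluted to an absorbance of about 0.700 at 732 nm. Test compound at several concentrations was mixed with the ABTS⁺ solution and the fall in absorbance recorded. Percent scavenging was calculated against a solvent control, with ascorbic acid as reference antioxidant. Three independent experiments in triplicate, mean ± SD.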

Data set [7] can be described thus: DPPH radical scavenging assay. Format: biochemical. The following applies: concentration to scavenge 50% of radicals, 15 min, mean ± SD. A digest of the protocol: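 Test compound solutions (5–400 µg/mL, concentration before mixing) were added to 50 µM ethanolic DPPH and kept 15 min at room temperature in the dark, then read at 517 nm. A blank with solvent in place of compound served as control. IC50 came from linear regression of % scavenging against concentration. Three independent experiments in triplicate, mean ± SD.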

Data set [8] deals with GES-1 (healthy gastric epithelial cells). Kind of data set: SRB cytotoxicity assay, GES-1 non-tumor cells. Type of data set: cell-based, human. The following applies: read-out: IC50 GES-1, 72 h treatment, mean ± SD.
The subject of data set [9] is mitochondrial membrane permeability of cancer cell line. Put plainly: Mitochondrial membrane permeability by flow cytometry. Type of data set: cell-based, human. The following applies: 48 h, Rhodamine 123, flow cytometry. A general note: Flow cytometry measures light scatter and fluorescence of single cells or particles in a stream.

Read-outs that look alike come from different tables or passages of the source.

For orientation: IC50 means the concentration at which inhibition is half-maximal.

As for `CC12CCC(CC1=O)C2(C)C` (stereo not drawn) [Compound 1, camphor, reference compound], the concentration for half-maximal inhibition (IC50) was over 100 µM in data set [1] (Homo sapiens, AGS, 72 h); over 100 µM in data set [4] (Homo sapiens, HT-29, 72 h); over 100 µM in data set [5] (Homo sapiens, PC-3, 72 h); over 2630 µM in data set [6]. This compound also showed a hemolysis at 30 min, 200 µg/mL in [2] of 9.67%. The compound further returned a hemolysis at 30 min, 300 µg/mL in data set [2] of 10.1%. Moreover, the “Hemolysis (%)” value in [3] (10 µg/mL) is 0%; in data set [3] (25 µg/mL), 0.06%; in data set [3] (50 µg/mL), 3.11%; in data set [3] (100 µg/mL), 4.80%. Besides, the “ABTS IC50” value in data set [6] was “inactive”. The “DPPH IC50” value in data set [7] is “inactive”.
On to `CC12CCC(CC1=O)C2(C)C` (stereo not drawn) [Compound 2, camphor, reference compound], for which the half-maximal inhibitory concentration (IC50) is over 100 µM in data set [1] (SRB, 72 h treatment, mean ± SD); over 100 µM in data set [4] (SRB, 72 h treatment, mean ± SD); over 100 µM in [5] (SRB, 72 h treatment, mean ± SD); 322.7 ± 1.7 µM in data set [8]; over 2630 µM in data set [6]. Besides, the “Hemolysis (%)” value was 5.25% in data set [3] (10 µg/mL); 6.55% in data set [3] (25 µg/mL); 9.61% in data set [3] (50 µg/mL); 11.29% in data set [3] (100 µg/mL); 16.16% in data set [3] (200 µg/mL); 16.62% in [3] (300 µg/mL). Further, in [3], the “Hemolysis, result in words” value is “concentration dependent increase in hemolysis”. The “ABTS IC50” value in [6] was “inactive”. In addition, in data set [7], the “DPPH IC50” value was “inactive”.
As to `CC1(C)C2CC[C@]1(C)C(=O)/C2=C/c1ccco1` [Compound 3, (1S,3E)-3-[(furan-2-yl)methylidene]-1,7,7-trimethylbicyclo[2.2.1]heptan-2-one], the IC50 was 99.9 ± 0.2 µM in data set [1] (Homo sapiens, AGS, 72 h); over 100 µM in [4] (Homo sapiens, HT-29, 72 h); over 100 µM in data set [5] (Homo sapiens, PC-3, 72 h); 953 ± 1.5 µM in data set [6]. Further, the “Selectivity index (SI) AGS” value in data set [1] (IC50 in GES-1 / IC50 in AGS) was determined as 1.85. The compound also returned a hemolysis at 30 min, 10 µg/mL in data set [2] (10 µg/mL) of 6.75%. In [2] (25 µg/mL), the hemolysis at 30 min, 25 µg/mL was determined as 8.31%. Further, in data set [2] (50 µg/mL), the hemolysis at 30 min, 50 µg/mL was 17.9%. This compound yielded a hemolysis at 30 min, 100 µg/mL in data set [2] (100 µg/mL) of 23.6%. Further, in [2], the hemolysis at 30 min, 200 µg/mL turned out to be 28.2%. In [2], the hemolysis at 30 min, 300 µg/mL was 35.3%. In data set [3], the “Hemolysis, result in words” value is “concentration dependent increase in hemolysis”. The “Effect on mitochondrial membrane potential” value in data set [9] was “loss of the mitochondrial membrane potential”.

Source of the values: PMC12705676 (Scientific Reports, 2025).
